# Results published in ChEMBL document CHEMBL1135742, “Modification of the structure of a metallopeptide: synthesis and biological evaluation of (111)In-labeled DOTA-conjugated rhenium-cyclized alpha-MSH analogues” (J Med Chem, 2002).
# Species: Mus musculus
# Assay: Uptake Ratio of Tumor/blood (each in % ID/g) in B16/F1 Murine Melanoma-Bearing C57 Mice at 4 h
# Type: functional, organism-based
# Settings: not given
# In short: (§1)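 C57 BL/6 female mice (7–8 weeks) carried B16/F1 tumours from 1×10^6 cells given s.c. in the right flank; tumours were ~500 mg at 9–10 days. Each mouse received […] of HPLC-purified, neutralized 111In-DOTA peptide via the tail vein. Mice were killed at 0.5, 2, 4 or 24 h pi. Tissues were weighed and γ-counted, expressed as % ID/g; ratios were tumor/tissue % ID/g.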
row,Substance,Uptake ratio
1,DOTA-ReCCEHdFRWCKPV-OH,200

# Species: Mus musculus
# Assay: Uptake Ratio of Tumor/muscle (each in % ID/g) in B16/F1 Murine Melanoma-Bearing C57 Mice at 4 h
# Type: functional, organism-based
# Settings: Muscle tissue
# In short: (§2)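 Female C57 BL/6 mice, 7–8 weeks old, carried subcutaneous right-flank B16/F1 tumors from 1×10^6 cells and were used 9–10 days later at ~500 mg tumor weight. Each received […] of HPLC-purified, pH-neutralized ¹¹¹In-DOTA peptide by tail vein. Tumor and organs were excised at the stated time, weighed and γ-counted. Each tissue was taken as % ID/g, and tumor/normal-tissue ratios were formed from these values.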
row,Substance,Uptake ratio
1,DOTA-ReCCEHdFRWCKPV-OH,277

# Species: Mus musculus
# Assay: Uptake Ratio of Tumor/liver (each in % ID/g) in B16/F1 Murine Melanoma-Bearing C57 Mice at 4 h
# Type: functional, organism-based
# Settings: not given
# In short: as §1
row,Substance,Uptake ratio
1,DOTA-ReCCEHdFRWCKPV-OH,69.1

# Species: Mus musculus
# Assay: Uptake Ratio of Tumor/lungs (each in % ID/g) in B16/F1 Murine Melanoma-Bearing C57 Mice at 24 h
# Type: functional, organism-based
# Settings: not given
# In short: as §2
row,Substance,Uptake ratio
1,DOTA-ReCCEHdFRWCKPV-OH,85.1

# Species: Mus musculus
# Assay: Radioactivity uptake in the pancreas was expressed as a percentage of the injected radioactive dose per gram of tissue (% ID/g) in B16/F1 Murine Melanoma-Bearing C57 Mice at 2 h
# Type: functional, organism-based
# Settings: not given
# In short: as §1
row,Substance,ID/g [%]
1,DOTA-ReCCEHdFRWCKPV-OH,0.03

# Species: Mus musculus
# Assay: Radioactivity uptake in the blood was expressed as a percentage of the injected radioactive dose per gram of tissue (% ID/g) in B16/F1 Murine Melanoma-Bearing C57 Mice at 0.5 h
# Type: functional, organism-based
# Settings: not given
# In short: as §1
row,Substance,ID/g [%]
1,DOTA-ReCCEHdFRWCKPV-OH,1.56

# Species: Mus musculus
# Assay: Uptake Ratio of Tumor/blood (each in % ID/g) in B16/F1 Murine Melanoma-Bearing C57 Mice at 0.5 h
# Type: functional, organism-based
# Settings: not given
# In short: as §1
row,Substance,Uptake ratio
1,DOTA-ReCCEHdFRWCKPV-OH,6.9

# Species: Mus musculus
# Assay: Radioactivity uptake in the liver was expressed as a percentage of the injected radioactive dose per gram of tissue (% ID/g) in B16/F1 Murine Melanoma-Bearing C57 Mice at 24 h
# Type: functional, organism-based
# Settings: not given
# In short: as §1
row,Substance,ID/g [%]
1,DOTA-ReCCEHdFRWCKPV-OH,0.17

# Species: Mus musculus
# Assay: Uptake Ratio of Tumor/blood (each in % ID/g) in B16/F1 Murine Melanoma-Bearing C57 Mice at 24 h
# Type: functional, organism-based
# Settings: not given
# In short: as §1
row,Substance,Uptake ratio
1,DOTA-ReCCEHdFRWCKPV-OH,22.4

# Species: Mus musculus
# Assay: Uptake Ratio of Tumor/lungs (each in % ID/g) in B16/F1 Murine Melanoma-Bearing C57 Mice at 4 h
# Type: functional, organism-based
# Settings: not given
# In short: as §2
row,Substance,Uptake ratio
1,DOTA-ReCCEHdFRWCKPV-OH,92

# Species: Mus musculus
# Assay: Radioactivity uptake in the liver was expressed as a percentage of the injected radioactive dose per gram of tissue (% ID/g) in B16/F1 Murine Melanoma-Bearing C57 Mice at 0.5 h
# Type: functional, organism-based
# Settings: not given
# In short: as §1
row,Substance,ID/g [%]
1,DOTA-ReCCEHdFRWCKPV-OH,0.45

# Species: Mus musculus
# Assay: Uptake Ratio of Tumor/kidneys (each in % ID/g) in B16/F1 Murine Melanoma-Bearing C57 Mice at 0.5 h
# Type: functional, organism-based
# Settings: Kidney
# In short: as §1
row,Substance,Uptake ratio
1,DOTA-ReCCEHdFRWCKPV-OH,0.95

# Species: Mus musculus
# Assay: Radioactivity uptake in the kidneys was expressed as a percentage of the injected radioactive dose per gram of tissue (% ID/g) in B16/F1 Murine Melanoma-Bearing C57 Mice at 0.5 h
# Type: functional, organism-based
# Settings: Kidney
# In short: as §1
row,Substance,ID/g [%]
1,DOTA-ReCCEHdFRWCKPV-OH,11.5

# Species: Mus musculus
# Assay: Radioactivity uptake in the liver was expressed as a percentage of the injected radioactive dose per gram of tissue (% ID/g) in B16/F1 Murine Melanoma-Bearing C57 Mice at 4 h
# Type: functional, organism-based
# Settings: not given
# In short: as §1
row,Substance,ID/g [%]
1,DOTA-ReCCEHdFRWCKPV-OH,0.14

# Species: Mus musculus
# Assay: Uptake Ratio of Tumor/kidneys (each in % ID/g) in B16/F1 Murine Melanoma-Bearing C57 Mice at 24 h
# Type: functional, organism-based
# Settings: Kidney
# In short: as §1
row,Substance,Uptake ratio
1,DOTA-ReCCEHdFRWCKPV-OH,0.43

# Species: Mus musculus
# Assay: Radioactivity uptake in the heart was expressed as a percentage of the injected radioactive dose per gram of tissue (% ID/g) in B16/F1 Murine Melanoma-Bearing C57 Mice at 4 h
# Type: functional, organism-based
# Settings: not given
# In short: as §1
row,Substance,ID/g [%]
1,DOTA-ReCCEHdFRWCKPV-OH,0.12

# Species: Mus musculus
# Assay: Uptake Ratio of Tumor/kidneys (each in % ID/g) in B16/F1 Murine Melanoma-Bearing C57 Mice at 4 h
# Type: functional, organism-based
# Settings: Kidney
# In short: as §1
row,Substance,Uptake ratio
1,DOTA-ReCCEHdFRWCKPV-OH,1.1

# Species: Mus musculus
# Assay: Radioactivity uptake in the lungs was expressed as a percentage of the injected radioactive dose per gram of tissue (% ID/g) in B16/F1 Murine Melanoma-Bearing C57 Mice at 2 h
# Type: functional, organism-based
# Settings: Lung
# In short: as §1
row,Substance,ID/g [%]
1,DOTA-ReCCEHdFRWCKPV-OH,0.18

# Species: Mus musculus
# Assay: Uptake Ratio of Tumor/muscle (each in % ID/g) in B16/F1 Murine Melanoma-Bearing C57 Mice at 24 h
# Type: functional, organism-based
# Settings: Muscle tissue
# In short: as §2
row,Substance,Uptake ratio
1,DOTA-ReCCEHdFRWCKPV-OH,26.8

# Species: Mus musculus
# Assay: Uptake Ratio of Tumor/kidneys (each in % ID/g) in B16/F1 Murine Melanoma-Bearing C57 Mice at 2 h
# Type: functional, organism-based
# Settings: Kidney
# In short: as §1
row,Substance,Uptake ratio
1,DOTA-ReCCEHdFRWCKPV-OH,1.1

# Species: Mus musculus
# Assay: Radioactivity uptake in the blood was expressed as a percentage of the injected radioactive dose per gram of tissue (% ID/g) in B16/F1 Murine Melanoma-Bearing C57 Mice at 2 h
# Type: functional, organism-based
# Settings: not given
# In short: as §1
row,Substance,ID/g [%]
1,DOTA-ReCCEHdFRWCKPV-OH,0.11

# Species: Mus musculus
# Assay: Radioactivity uptake in the heart was expressed as a percentage of the injected radioactive dose per gram of tissue (% ID/g) in B16/F1 Murine Melanoma-Bearing C57 Mice at 0.5 h
# Type: functional, organism-based
# Settings: not given
# In short: as §1
row,Substance,ID/g [%]
1,DOTA-ReCCEHdFRWCKPV-OH,0.68

# Species: Mus musculus
# Assay: Uptake Ratio of Tumor/liver (each in % ID/g) in B16/F1 Murine Melanoma-Bearing C57 Mice at 0.5 h
# Type: functional, organism-based
# Settings: not given
# In short: as §1
row,Substance,Uptake ratio
1,DOTA-ReCCEHdFRWCKPV-OH,23.1

# Species: Mus musculus
# Assay: Uptake Ratio of Tumor/blood (each in % ID/g) in B16/F1 Murine Melanoma-Bearing C57 Mice at 2 h
# Type: functional, organism-based
# Settings: not given
# In short: as §1
row,Substance,Uptake ratio
1,DOTA-ReCCEHdFRWCKPV-OH,143

# Species: Mus musculus
# Assay: Radioactivity uptake in the spleen was expressed as a percentage of the injected radioactive dose per gram of tissue (% ID/g) in B16/F1 Murine Melanoma-Bearing C57 Mice at 0.5 h
# Type: functional, organism-based
# Settings: not given
# In short: as §1
row,Substance,ID/g [%]
1,DOTA-ReCCEHdFRWCKPV-OH,0.4

# Species: Mus musculus
# Assay: Uptake Ratio of Tumor/liver (each in % ID/g) in B16/F1 Murine Melanoma-Bearing C57 Mice at 24 h
# Type: functional, organism-based
# Settings: not given
# In short: as §1
row,Substance,Uptake ratio
1,DOTA-ReCCEHdFRWCKPV-OH,18.5

# Species: Mus musculus
# Assay: Radioactivity uptake in the muscle was expressed as a percentage of the injected radioactive dose per gram of tissue (% ID/g) in B16/F1 Murine Melanoma-Bearing C57 Mice at 4 h
# Type: functional, organism-based
# Settings: not given
# In short: as §1
row,Substance,ID/g [%]
1,DOTA-ReCCEHdFRWCKPV-OH,0.035

# Species: Mus musculus
# Assay: Uptake Ratio of Tumor/muscle (each in % ID/g) in B16/F1 Murine Melanoma-Bearing C57 Mice at 0.5 h
# Type: functional, organism-based
# Settings: Muscle tissue
# In short: as §2
row,Substance,Uptake ratio
1,DOTA-ReCCEHdFRWCKPV-OH,27.9

# Species: Mus musculus
# Assay: Radioactivity uptake in the pancreas was expressed as a percentage of the injected radioactive dose per gram of tissue (% ID/g) in B16/F1 Murine Melanoma-Bearing C57 Mice at 0.5 h
# Type: functional, organism-based
# Settings: not given
# In short: as §1
row,Substance,ID/g [%]
1,DOTA-ReCCEHdFRWCKPV-OH,0.39

# Species: Mus musculus
# Assay: Radioactivity uptake in the muscle was expressed as a percentage of the injected radioactive dose per gram of tissue (% ID/g) in B16/F1 Murine Melanoma-Bearing C57 Mice at 2 h
# Type: functional, organism-based
# Settings: not given
# In short: as §1
row,Substance,ID/g [%]
1,DOTA-ReCCEHdFRWCKPV-OH,0.054

# Species: Mus musculus
# Assay: Radioactivity uptake in the lungs was expressed as a percentage of the injected radioactive dose per gram of tissue (% ID/g) in B16/F1 Murine Melanoma-Bearing C57 Mice at 0.5 h
# Type: functional, organism-based
# Settings: Lung
# In short: as §1
row,Substance,ID/g [%]
1,DOTA-ReCCEHdFRWCKPV-OH,1.21

# Species: Mus musculus
# Assay: Radioactivity uptake in the heart was expressed as a percentage of the injected radioactive dose per gram of tissue (% ID/g) in B16/F1 Murine Melanoma-Bearing C57 Mice at 24 h
# Type: functional, organism-based
# Settings: not given
# In short: as §1
row,Substance,ID/g [%]
1,DOTA-ReCCEHdFRWCKPV-OH,0.15

# Species: Mus musculus
# Assay: Radioactivity uptake in the muscle was expressed as a percentage of the injected radioactive dose per gram of tissue (% ID/g) in B16/F1 Murine Melanoma-Bearing C57 Mice at 24 h
# Type: functional, organism-based
# Settings: not given
# In short: as §1
row,Substance,ID/g [%]
1,DOTA-ReCCEHdFRWCKPV-OH,0.14

# Species: Mus musculus
# Assay: Radioactivity uptake in the lungs was expressed as a percentage of the injected radioactive dose per gram of tissue (% ID/g) in B16/F1 Murine Melanoma-Bearing C57 Mice at 24 h
# Type: functional, organism-based
# Settings: Lung
# In short: as §1
row,Substance,ID/g [%]
1,DOTA-ReCCEHdFRWCKPV-OH,0.11
